Test results taken from ChEMBL document CHEMBL2163193, “Meroterpenoid and diphenyl ether derivatives from Penicillium sp. MA-37, a fungus isolated from marine mangrove rhizospheric soil” (J Nat Prod, 2012).
≈ marks a conversion by molar mass, not a printed value.

system: Micrococcus luteus; test: Antimicrobial activity against Micrococcus luteus by broth microdilution method; assay type: functional; conditions: not given
Summary of the method: (§1)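 Broth microdilution run per a cited literature method, with chloromycetin as the positive control. The read-out is the MIC in μg/mL.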

| Structure (SMILES) | MIC [µg/mL] |
| --- | --- |
| O=C(N[C@H](CO)[C@H](O)c1ccc([N+](=O)[O-])cc1)C(Cl)Cl [CHLORAMPHENICOL] | 4 (≈ 12.4 µM) |
| COc1c(C(CC(C)C)OC)ccc(Oc2c(O)cc(C)cc2CO)c1C(=O)O (stereo unspecified) | 256 (≈ 633 µM) |
| CC(=O)OCc1cc(C)cc(O)c1Oc1ccc(CC=C(C)C)c(O)c1C(=O)O | 64 (≈ 160 µM) |

system: not listed separately; test: Toxicity against brine shrimp; assay type: organism-based; conditions: artemia, in vivo; read-out: LD50 (the source's name)
Summary of the method: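 Brine shrimp lethality follows a literature procedure, with DMSO as the negative control and colchicine as the positive control. Lethality is expressed as LD50 in μM.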

| Structure (SMILES) | LC50 [µM] |
| --- | --- |
| COc1c([C@@H](O)CC(C)C)ccc2c1C(=O)OCc1cc(C)cc(O)c1O2 [PENICILLIDE] | 158 |
| C=C(C)/C=C/c1ccc2c(c1OC)C(=O)OCc1cc(C)cc(O)c1O2 | 136 |
| COC(=O)[C@]12C(=O)[C@H](C)O[C@@H]3OC(=O)[C@](C)(C[C@H]4[C@]5(CO5)C5=CC(=O)OC(C)(C)C5=CC[C@@]41C)[C@@H]32 [BERKELEYACETAL B] | 160 |
| COc1c(/C=C/C(C)(C)OC)ccc2c1C(=O)OCc1cc(C)cc(O)c1O2 | 72.6 |
| COc1cc2c(c(OC)c1OC)-c1ccc(OC)c(=O)cc1[C@@H](NC(C)=O)CC2 [COLCHICINE] | 71.1 |

system: Escherichia coli; test: Antimicrobial activity against Escherichia coli by broth microdilution method; assay type: functional; conditions: not given; summary of the method: as §1

| Structure (SMILES) | MIC [µg/mL] |
| --- | --- |
| O=C(N[C@H](CO)[C@H](O)c1ccc([N+](=O)[O-])cc1)C(Cl)Cl [CHLORAMPHENICOL] | 4 (≈ 12.4 µM) |
| COc1c(C(CC(C)C)OC)ccc(Oc2c(O)cc(C)cc2CO)c1C(=O)O (stereo unspecified) | 32 (≈ 79.1 µM) |
| CC(=O)OCc1cc(C)cc(O)c1Oc1ccc(CC=C(C)C)c(O)c1C(=O)O | 16 (≈ 40 µM) |
